Experimental data published in the M2OR odorant receptor database.

Tests used:
Conditions in all cases: stereoisomer not certain
OR52I1 (Homo sapiens) = biological target: T1, OR52I1 (Homo sapiens) (UniProt Q8NGK6)
T1 sequence (whole entry): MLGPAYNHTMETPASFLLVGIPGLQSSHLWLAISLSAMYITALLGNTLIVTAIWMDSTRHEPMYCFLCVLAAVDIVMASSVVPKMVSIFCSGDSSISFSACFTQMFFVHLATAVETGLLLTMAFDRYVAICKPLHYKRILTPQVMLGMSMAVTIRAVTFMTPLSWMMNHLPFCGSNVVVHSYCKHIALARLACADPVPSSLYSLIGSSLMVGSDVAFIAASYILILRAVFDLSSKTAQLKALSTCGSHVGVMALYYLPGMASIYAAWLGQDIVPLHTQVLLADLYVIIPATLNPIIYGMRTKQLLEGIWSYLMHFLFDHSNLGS
In short: (§1)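 Assay methods differ from source to source, frequently being transient luciferase assays in mammalian cell lines. For each receptor–molecule pair, the label responsive (active) applies when the original authors judged the measured signal statistically different from baseline, and non-responsive (inactive) applies otherwise.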

OR52I2 (Homo sapiens) = biological target: T2, OR52I2 (Homo sapiens) (UniProt Q8NH67)
T2 sequence (whole entry): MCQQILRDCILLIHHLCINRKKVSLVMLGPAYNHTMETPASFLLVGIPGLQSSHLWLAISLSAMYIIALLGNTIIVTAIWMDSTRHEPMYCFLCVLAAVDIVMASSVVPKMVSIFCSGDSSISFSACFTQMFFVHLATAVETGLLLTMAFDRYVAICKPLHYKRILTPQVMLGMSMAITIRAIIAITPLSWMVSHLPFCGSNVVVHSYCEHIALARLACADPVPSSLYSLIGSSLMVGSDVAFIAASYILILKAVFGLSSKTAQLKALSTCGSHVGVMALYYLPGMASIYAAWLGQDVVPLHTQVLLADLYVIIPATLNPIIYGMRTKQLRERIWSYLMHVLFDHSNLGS
In short: as §1

OR52J3 (Homo sapiens) = OR52J3 (Homo sapiens) (UniProt Q8NH60)
OR52J3 (Homo sapiens), sequence (Q8NH60 whole entry): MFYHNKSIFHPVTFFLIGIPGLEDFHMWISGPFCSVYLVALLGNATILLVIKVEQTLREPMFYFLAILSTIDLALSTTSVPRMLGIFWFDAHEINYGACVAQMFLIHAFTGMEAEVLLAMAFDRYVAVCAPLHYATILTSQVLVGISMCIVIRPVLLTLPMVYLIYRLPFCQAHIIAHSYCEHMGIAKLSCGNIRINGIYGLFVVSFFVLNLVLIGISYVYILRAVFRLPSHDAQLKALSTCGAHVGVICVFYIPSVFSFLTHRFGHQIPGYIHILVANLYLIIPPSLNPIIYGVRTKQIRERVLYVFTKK
In short: as §1

OR52K1 (Homo sapiens) = biological target: T3, OR52K1 (Homo sapiens) (UniProt Q8NGK4)
T3 sequence (whole entry): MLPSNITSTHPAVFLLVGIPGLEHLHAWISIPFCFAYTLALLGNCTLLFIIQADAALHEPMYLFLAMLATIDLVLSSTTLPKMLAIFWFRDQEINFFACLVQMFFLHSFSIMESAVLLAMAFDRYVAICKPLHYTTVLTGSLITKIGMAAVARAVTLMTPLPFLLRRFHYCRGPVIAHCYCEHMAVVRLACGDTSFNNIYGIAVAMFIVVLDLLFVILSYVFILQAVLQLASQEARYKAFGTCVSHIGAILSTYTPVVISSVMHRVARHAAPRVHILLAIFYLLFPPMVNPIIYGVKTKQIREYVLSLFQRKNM
In short: as §1

OR52K2 (Homo sapiens) = biological target: T4, OR52K2 (Homo sapiens) (UniProt Q8NGK3)
T4 sequence (whole entry): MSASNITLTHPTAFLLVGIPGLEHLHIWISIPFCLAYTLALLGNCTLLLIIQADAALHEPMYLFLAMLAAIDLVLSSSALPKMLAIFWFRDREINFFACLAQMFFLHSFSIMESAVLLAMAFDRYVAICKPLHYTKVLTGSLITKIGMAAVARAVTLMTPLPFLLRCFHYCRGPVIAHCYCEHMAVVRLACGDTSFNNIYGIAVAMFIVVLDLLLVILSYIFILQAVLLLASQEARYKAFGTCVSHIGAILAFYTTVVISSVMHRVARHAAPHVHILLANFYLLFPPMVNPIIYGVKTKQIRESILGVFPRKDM
In short: as §1

OR52L1 (Homo sapiens) = biological target: T5, OR52L1 (Homo sapiens) (UniProt Q8NGH7)
T5 sequence (whole entry): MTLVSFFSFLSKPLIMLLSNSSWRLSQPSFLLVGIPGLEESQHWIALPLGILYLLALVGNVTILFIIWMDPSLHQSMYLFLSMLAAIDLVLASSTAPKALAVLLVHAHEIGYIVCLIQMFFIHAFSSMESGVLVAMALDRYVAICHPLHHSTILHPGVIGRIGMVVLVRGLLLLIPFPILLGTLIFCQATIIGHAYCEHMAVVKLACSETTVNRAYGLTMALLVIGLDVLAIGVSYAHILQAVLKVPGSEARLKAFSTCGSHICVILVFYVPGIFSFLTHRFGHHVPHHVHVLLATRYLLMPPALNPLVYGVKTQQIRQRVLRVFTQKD
In short: as §1

OR52M1 (Homo sapiens) = biological target: T6, OR52M1 (Homo sapiens) (UniProt Q8NGK5)
T6 sequence (whole entry): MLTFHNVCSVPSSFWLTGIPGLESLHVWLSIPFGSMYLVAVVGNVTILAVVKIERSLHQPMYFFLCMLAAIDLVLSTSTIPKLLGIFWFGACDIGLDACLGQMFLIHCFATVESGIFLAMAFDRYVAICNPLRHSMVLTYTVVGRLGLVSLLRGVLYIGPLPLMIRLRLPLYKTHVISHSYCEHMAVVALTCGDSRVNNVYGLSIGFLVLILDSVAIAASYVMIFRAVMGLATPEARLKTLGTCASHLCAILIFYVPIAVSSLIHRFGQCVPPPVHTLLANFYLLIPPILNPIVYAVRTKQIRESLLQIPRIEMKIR
In short: as §1

OR52N1 (Homo sapiens) = biological target: T7, OR52N1 (Homo sapiens) (UniProt Q8NH53)
T7 sequence (whole entry): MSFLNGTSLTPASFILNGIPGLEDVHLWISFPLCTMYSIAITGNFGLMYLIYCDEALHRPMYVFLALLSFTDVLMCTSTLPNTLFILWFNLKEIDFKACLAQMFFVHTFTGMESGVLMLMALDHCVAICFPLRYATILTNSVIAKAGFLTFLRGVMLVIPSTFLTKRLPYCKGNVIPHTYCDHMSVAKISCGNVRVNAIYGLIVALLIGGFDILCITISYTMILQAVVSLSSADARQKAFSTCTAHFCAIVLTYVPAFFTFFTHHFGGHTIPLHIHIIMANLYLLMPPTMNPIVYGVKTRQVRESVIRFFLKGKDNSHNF
In short: as §1

OR52N2 (Homo sapiens) = biological target: T8, OR52N2 (Homo sapiens) (UniProt Q8NGI0)
T8 sequence (whole entry): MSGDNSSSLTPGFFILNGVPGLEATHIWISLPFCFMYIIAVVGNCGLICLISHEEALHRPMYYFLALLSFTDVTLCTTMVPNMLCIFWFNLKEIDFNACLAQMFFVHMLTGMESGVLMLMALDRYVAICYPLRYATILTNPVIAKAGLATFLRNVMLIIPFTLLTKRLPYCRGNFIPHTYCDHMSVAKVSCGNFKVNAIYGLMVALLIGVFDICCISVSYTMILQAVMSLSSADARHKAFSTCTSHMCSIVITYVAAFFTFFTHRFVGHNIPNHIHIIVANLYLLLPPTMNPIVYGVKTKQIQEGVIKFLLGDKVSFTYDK
In short: as §1

OR52N4 (Homo sapiens) = biological target: T9, OR52N4 (Homo sapiens) (UniProt Q8NGI2)
T9 sequence (whole entry): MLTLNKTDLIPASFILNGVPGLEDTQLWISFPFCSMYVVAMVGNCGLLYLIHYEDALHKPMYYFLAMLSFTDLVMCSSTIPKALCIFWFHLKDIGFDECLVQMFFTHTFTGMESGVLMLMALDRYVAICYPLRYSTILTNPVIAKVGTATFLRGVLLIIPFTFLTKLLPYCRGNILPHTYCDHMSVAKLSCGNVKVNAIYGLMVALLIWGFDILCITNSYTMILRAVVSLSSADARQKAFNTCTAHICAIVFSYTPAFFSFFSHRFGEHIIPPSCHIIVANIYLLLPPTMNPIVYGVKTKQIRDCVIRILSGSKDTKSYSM
In short: as §1

OR52N5 (Homo sapiens) = biological target: T10, OR52N5 (Homo sapiens) (UniProt Q8NH56)
T10 sequence (whole entry): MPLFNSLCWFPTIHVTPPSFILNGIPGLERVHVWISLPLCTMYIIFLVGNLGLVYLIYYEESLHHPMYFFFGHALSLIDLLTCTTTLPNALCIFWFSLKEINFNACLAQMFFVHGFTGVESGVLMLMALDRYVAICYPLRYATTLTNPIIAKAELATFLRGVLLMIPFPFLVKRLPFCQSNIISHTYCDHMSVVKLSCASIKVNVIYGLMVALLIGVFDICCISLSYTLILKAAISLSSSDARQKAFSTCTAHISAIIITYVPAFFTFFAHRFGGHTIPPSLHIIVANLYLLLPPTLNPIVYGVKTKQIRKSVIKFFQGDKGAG
In short: as §1

OR52R1 (Homo sapiens) = biological target: T11, OR52R1 (Homo sapiens) (UniProt Q8NGF1)
T11 sequence (whole entry): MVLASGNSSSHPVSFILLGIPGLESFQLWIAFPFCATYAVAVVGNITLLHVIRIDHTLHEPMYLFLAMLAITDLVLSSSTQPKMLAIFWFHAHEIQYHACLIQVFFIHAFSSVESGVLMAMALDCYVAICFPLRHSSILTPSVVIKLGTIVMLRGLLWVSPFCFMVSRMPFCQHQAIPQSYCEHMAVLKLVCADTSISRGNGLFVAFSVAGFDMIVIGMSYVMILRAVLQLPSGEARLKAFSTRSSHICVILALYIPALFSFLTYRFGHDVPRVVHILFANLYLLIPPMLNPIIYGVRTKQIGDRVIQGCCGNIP
In short: as §1

OR52W1 (Homo sapiens) = biological target: T12, OR52W1 (Homo sapiens) (UniProt Q6IF63)
T12 sequence (whole entry): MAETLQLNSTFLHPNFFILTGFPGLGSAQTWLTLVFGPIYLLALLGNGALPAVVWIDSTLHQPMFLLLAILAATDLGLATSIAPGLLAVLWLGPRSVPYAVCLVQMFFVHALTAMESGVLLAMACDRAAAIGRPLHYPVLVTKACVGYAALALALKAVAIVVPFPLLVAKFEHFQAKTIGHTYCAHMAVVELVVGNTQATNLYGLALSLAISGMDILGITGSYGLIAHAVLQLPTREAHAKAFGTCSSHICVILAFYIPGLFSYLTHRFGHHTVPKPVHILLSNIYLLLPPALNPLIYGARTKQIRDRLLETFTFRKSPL
In short: as §1

OR56A1 (Homo sapiens) = biological target: T13, OR56A1 (Homo sapiens) (UniProt Q8NGH5)
T13 sequence (whole entry): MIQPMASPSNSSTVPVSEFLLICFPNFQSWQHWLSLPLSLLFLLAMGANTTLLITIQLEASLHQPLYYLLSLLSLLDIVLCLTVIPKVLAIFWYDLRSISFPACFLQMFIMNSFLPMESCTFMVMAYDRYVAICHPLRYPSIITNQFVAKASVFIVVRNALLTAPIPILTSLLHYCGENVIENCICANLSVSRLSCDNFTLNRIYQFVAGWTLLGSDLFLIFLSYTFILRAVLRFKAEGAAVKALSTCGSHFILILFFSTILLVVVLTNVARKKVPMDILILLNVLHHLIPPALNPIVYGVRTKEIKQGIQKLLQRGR
In short: as §1

OR56A3 (Homo sapiens) = biological target: T14, OR56A3 (Homo sapiens) (UniProt Q8NH54)
T14 sequence (whole entry): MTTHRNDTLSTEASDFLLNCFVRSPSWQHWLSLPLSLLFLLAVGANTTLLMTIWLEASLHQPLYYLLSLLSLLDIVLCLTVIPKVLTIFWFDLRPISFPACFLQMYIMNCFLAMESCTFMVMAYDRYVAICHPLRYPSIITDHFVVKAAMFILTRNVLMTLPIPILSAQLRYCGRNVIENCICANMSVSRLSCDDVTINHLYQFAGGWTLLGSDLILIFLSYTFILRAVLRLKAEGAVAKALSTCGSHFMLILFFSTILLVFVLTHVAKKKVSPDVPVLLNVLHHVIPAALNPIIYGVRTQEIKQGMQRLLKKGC
In short: as §1

OR56A5 (Homo sapiens) = biological target: T15, OR56A5 (Homo sapiens) (UniProt P0C7T3)
T15 sequence (whole entry): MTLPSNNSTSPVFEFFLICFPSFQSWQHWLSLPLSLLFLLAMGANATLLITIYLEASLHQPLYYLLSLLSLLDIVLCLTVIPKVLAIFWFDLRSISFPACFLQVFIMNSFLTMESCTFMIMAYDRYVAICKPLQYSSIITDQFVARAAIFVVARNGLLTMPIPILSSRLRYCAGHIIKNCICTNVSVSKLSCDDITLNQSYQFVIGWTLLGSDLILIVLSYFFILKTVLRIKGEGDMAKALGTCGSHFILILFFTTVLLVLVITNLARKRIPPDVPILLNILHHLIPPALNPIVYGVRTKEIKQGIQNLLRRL
In short: as §1

OR56B1 (Homo sapiens) = biological target: T16, OR56B1 (Homo sapiens) (UniProt Q8NGI3)
T16 sequence (whole entry): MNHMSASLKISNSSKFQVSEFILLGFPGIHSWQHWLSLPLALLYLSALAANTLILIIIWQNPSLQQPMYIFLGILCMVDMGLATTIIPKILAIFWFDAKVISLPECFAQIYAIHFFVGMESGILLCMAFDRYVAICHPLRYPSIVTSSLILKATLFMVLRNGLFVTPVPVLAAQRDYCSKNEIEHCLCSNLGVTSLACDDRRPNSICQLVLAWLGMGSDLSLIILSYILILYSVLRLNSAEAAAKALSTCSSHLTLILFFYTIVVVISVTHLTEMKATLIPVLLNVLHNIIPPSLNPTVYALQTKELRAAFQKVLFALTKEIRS
In short: as §1

Measured: odorant receptor agonist call

CC1=NC(C)C(C)S1 (centres undefined)
inactive: all assays above

CCCC(S)CCOC(C)=O (centres undefined)
inactive: all assays above
